# ChEMBL document CHEMBL3822382 (Eur J Med Chem, 2016)
# Activity calls are given as the source filed them. The calls are words filed in the database; no cut-off is given here.
# Tests used:
# [1] = Growth inhibition of human MCF7/Topo cells after 24 hrs by MTT assay; format: functional, cell-based
# How it was run: (§1)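 Cells seeded at 5000/well (Ea.hy926 10,000/well) and exposed for 24 h to dilution series of 100 µM–5 pM, with DMSO as solvent control. MTT (0.5 mg/mL final) for 2 h. Formazan dissolved in SDS/acetic acid/DMSO and read at 570 nm against a 630 nm background. Viability taken relative to DMSO controls; IC50 from dose–response curves, mean of four independent experiments.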
# HT-29 [2] = test: Antivascular activity against in combretastatin A-4 resistant human HT-29 cells xenografted in fertilized white leghorn chicken egg chorioallantoic membrane assessed as blood vessel destruction at 5 nmol after 24 hrs by hematoxylin and eosin staining based stereomicroscopic analysis; format: functional, cell-based
# How it was run: (§2)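 Pellets of 1 × 10⁶ HT-29 cells in 10 μL of 1:1 matrigel/serum-free RPMI (gelled 30 min, 37 °C) were placed on the CAM of fertilized eggs and left 48 h. Then 100 μL of a 50 μM PBS dilution (5 nmol) was pipetted outside a silicon ring around the pellet; DMSO served as control. After 24 h, stereomicroscopy was done, and micro-xenografts were explanted, formalin-fixed, paraffin-embedded and HE-stained.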
# [3] = Growth inhibition of chicken cardiomyocytes after 48 hrs by MTT assay; conditions: Gallus gallus, Cardiomyocyte
# How it was run: (§3)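 Chicken heart fibroblasts explanted from 10-day-old embryos, seeded at 10,000/well; cardiomyocytes seeded at 20,000/well. Dilution series given for 48 h, DMSO as control. MTT 0.5 mg/mL for 2 h, absorbance at 570/630 nm. Viability versus DMSO controls; IC50 from dose–response curves, mean of three independent experiments.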
# 1411HP = test: Vascular disrupting activity against multidrug resistant human 1411HP cells xenografted in athymic nude mouse assessed as disruption of blood vessel at 100 mg/kg, ip after 24 hrs by hematoxylin and eosin staining based microscopic analysis; format: functional, organism-based
# How it was run: (§4)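 Athymic nude mice carried subcutaneous flank xenografts from 8 million cells. A single intraperitoneal dose of 100 mg/kg was given. After 24 h tumors were explanted, fixed in 5% formalin, paraffin-embedded and HE-stained for microscopic examination of vessels, hemorrhage and necrosis.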
# [4] = Cell cycle arrest in human 518A2 cells assessed as accumulation at S phase at 100 nM after 24 hrs by propidium iodide staining-based flow cytometry (reference value: 20.4%); format: functional
# HT-29 [5] = test: Cell cycle arrest in combretastatin A-4 resistant human HT-29 cells assessed as accumulation at G1 phase at 50 nM after 24 hrs by propidium iodide staining-based flow cytometry (reference value: 68.1 +/- 0.3%); format: functional
# [6] = Growth inhibition of primary chicken fibroblasts after 48 hrs by MTT assay; format: cell-based; conditions: Gallus gallus, Fibroblast; how it was run: as §3
# HT-29 [7] = test: Cell cycle arrest in combretastatin A-4 resistant human HT-29 cells assessed as mitotic cells at 100 nM after 24 hrs by propidium iodide/immunostaining method (reference value: 3.1 to 3.2%); format: functional
# How it was run: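 HT-29 cells (200,000/well) were treated 24 h with 100 nM indole, 5 μM CA-4 or DMSO. Cells were trypsinized, fixed in 4% formaldehyde (20 min, RT) and permeabilized in 90% ice-cold methanol (30 min). They were immunostained with anti-phospho-histone H3 (Ser10) (5 μg/mL, 37 °C, 1 h) plus an AlexaFluor-488 secondary, then stained with PI/RNase (30 min, 37 °C). Flow cytometry of 10,000 single cells assigned G1/S/G2/M.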
# HT-29 [8] = test: Cell cycle arrest in combretastatin A-4 resistant human HT-29 cells assessed as accumulation at G2 phase at 50 nM after 24 hrs by propidium iodide staining-based flow cytometry (reference value: 15.6 +/- 0.1%); format: functional
# [9] = Cell cycle arrest in human HCT116 cells expressing wild type p53 assessed as accumulation at G1 phase at 100 nM after 24 hrs by propidium iodide staining-based flow cytometry (reference value: 56.7%); format: functional; conditions: HCT-116
# A2780cisR [10] = test: Vascular disrupting activity against human A2780cis cells xenografted in athymic nude mouse assessed as hemorrhage at 100 mg/kg, ip after 24 hrs by hematoxylin and eosin staining based microscopic analysis; format: functional, organism-based; how it was run: as §4
# EA.hy 926 = test: Antivascular activity in human EAhy926 cells assessed as change in cell morphology from stretched to rounded form at 250 nM after 16 hrs by light microscopic analysis; format: functional, cell-based
# How it was run: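 Ea.hy926 cells (100,000/well) were seeded on Matrigel-coated coverslips and allowed 12 h to form vessel-like networks. Test agent (CA-4 100 nM; indoles 250 nM) or DMSO was then added for 16 h, and networks were documented by light microscopy. Viability was checked by 2 h MTT (0.5 mg/mL) relative to DMSO controls.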
# [11] = Cell cycle arrest in human 518A2 cells assessed as G2/M index ratio at 100 nM after 24 hrs by propidium iodide staining-based flow cytometry relative to control; format: functional
# [12] = Cell cycle arrest in human 518A2 cells assessed as accumulation at subG1 phase at 100 nM after 24 hrs by propidium iodide staining-based flow cytometry (reference value: 3.8%); format: functional
# HT-29 [13] = test: Antivascular activity against in combretastatin A-4 resistant human HT-29 cells xenografted in fertilized white leghorn chicken egg chorioallantoic membrane assessed as blood vessel hemorrhage at 5 nmol after 24 hrs by hematoxylin and eosin staining based stereomicroscopic analysis; format: functional, cell-based; how it was run: as §2
# Sus scrofa [14] = organism: Sus scrofa; test: Decrease in rate of porcine brain alpha/beta tubulin polymerization at 5 uM measured every 20 sec by microplate reader analysis
# A2780cisR [15] = test: Vascular disrupting activity against human A2780cis cells xenografted in athymic nude mouse assessed as disruption of blood vessel at 100 mg/kg, ip after 24 hrs by hematoxylin and eosin staining based microscopic analysis; format: functional, organism-based; how it was run: as §4
# Sus scrofa [16] = organism: Sus scrofa; test: Inhibition of porcine brain alpha/beta tubulin polymerization at 5 uM measured every 20 sec by microplate reader analysis
# HT-29 [17] = test: Growth inhibition of combretastatin A-4 resistant human HT-29 cells after 24 hrs by MTT assay; format: functional, cell-based; conditions: HT-29, 24 h; how it was run: as §1
# A2780cisR [18] = test: Antitumor activity against human A2780cis cells xenografted in athymic nude mouse assessed as reduction in tumor growth at 40 mg/kg, ip administered on day 3, 7, 10 and 14; format: functional, organism-based
# HT-29 [19] = test: Growth inhibition of combretastatin A-4 resistant human HT-29 cells after 72 hrs by MTT assay; format: functional, cell-based; conditions: HT-29, 72 h
# How it was run: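 5000 cells/well exposed for 72 h to dilution series of 100 µM–5 pM, with DMSO as solvent control. MTT 0.5 mg/mL final for 2 h, absorbance at 570/630 nm. Percentage viable cells taken versus DMSO controls; IC50 from dose–response curves, mean of four independent experiments.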
# HT-29 [20] = test: Cell cycle arrest in combretastatin A-4 resistant human HT-29 cells assessed as mitotic cells at 50 nM after 24 hrs by propidium iodide/immuno-staining method (reference value: 3.1 to 3.2%); format: functional
SMILES,IC50 [1] [nM],IC50 [3] [nM],IC50 [6] [nM],Activity [9] [%],Activity (EA.hy 926),inhibition (Sus scrofa [16]),IC50 (HT-29 [17]) [nM],IC50 (HT-29 [19]) [nM],also measured
COc1cc(-c2ncn(C)c2-c2ccc3c(c2)c(Cl)cn3C)cc(Br)c1OC.Cl,18.8,3970,23000,9,Active,inactive,31.3,23.4,Activity (HT-29 [2]): Active; Activity (1411HP): Active; Activity [4]: 17.8%; Activity (HT-29 [5]): 43.5%; Activity (HT-29 [7]): 77.8%; Activity (HT-29 [8]): 15.2%; Activity (A2780cisR [10]): Active; Ratio [11]: 1.5; Activity [12]: 7.4%; Activity (HT-29 [13]): Active; Activity (Sus scrofa [14]): Active; Activity (A2780cisR [15]): Active; Activity (A2780cisR [18]): Active; Activity (HT-29 [20]): 28%
COc1cc(-c2ncn(C)c2-c2ccc3c(c2)c(Cl)cn3C)cc(OC)c1OC,20.2,1870,11600,9.3,Active,Active,26.2,15.6,–
